Drawing on ChEMBL document CHEMBL1138178, “Identification of novel parasitic cysteine protease inhibitors by use of virtual screening. 2. The available chemical directory” (J Med Chem, 2006), this text covers IC50 and IC90 for 25 molecules.

The target in test [1] is T1, Cysteine protease falcipain-3 (Plasmodium falciparum, UniProt Q9NBA7).
T1 sequence (Q9NBA7 whole entry): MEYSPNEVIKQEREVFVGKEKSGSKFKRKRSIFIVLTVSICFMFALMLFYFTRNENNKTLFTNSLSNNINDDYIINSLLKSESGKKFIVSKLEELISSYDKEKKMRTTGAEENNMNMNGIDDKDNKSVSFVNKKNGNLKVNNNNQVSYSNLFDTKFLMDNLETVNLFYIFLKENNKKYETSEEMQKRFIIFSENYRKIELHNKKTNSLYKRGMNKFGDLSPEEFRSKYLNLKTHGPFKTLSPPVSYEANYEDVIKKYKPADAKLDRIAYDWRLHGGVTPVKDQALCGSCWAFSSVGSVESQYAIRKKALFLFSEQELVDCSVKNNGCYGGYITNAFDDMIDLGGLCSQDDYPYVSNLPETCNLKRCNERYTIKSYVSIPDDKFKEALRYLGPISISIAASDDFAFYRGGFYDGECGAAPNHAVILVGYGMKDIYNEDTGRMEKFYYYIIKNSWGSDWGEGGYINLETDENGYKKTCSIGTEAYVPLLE
The experiment in a line: Inhibition of falcipain3.

The target in another test is T2, Falcipain 2 (Plasmodium falciparum, UniProt Q9N6S8).
T2 sequence (Q9N6S8 whole entry): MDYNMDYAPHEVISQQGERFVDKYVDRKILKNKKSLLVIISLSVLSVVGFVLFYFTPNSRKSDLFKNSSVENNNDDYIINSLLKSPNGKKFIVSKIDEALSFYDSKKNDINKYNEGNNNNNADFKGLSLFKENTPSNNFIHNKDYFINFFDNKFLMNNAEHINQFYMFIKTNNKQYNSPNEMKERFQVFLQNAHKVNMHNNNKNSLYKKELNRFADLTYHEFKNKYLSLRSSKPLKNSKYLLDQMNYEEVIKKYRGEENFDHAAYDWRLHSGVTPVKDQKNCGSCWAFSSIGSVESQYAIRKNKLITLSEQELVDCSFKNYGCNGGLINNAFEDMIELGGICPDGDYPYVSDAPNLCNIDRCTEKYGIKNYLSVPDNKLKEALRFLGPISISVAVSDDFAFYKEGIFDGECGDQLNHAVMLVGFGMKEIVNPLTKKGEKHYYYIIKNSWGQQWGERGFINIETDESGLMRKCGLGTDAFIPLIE
Nature of the test: Inhibition of falcipain2.

The next test deals with Plasmodium falciparum. Nature of the test: Antimalarial activity against Plasmodium falciparum W2. Format: functional, organism-based. The procedure, abridged:
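Sorbitol-synchronized chloroquine-resistant W2 P. falciparum at 1% parasitemia, 2% hematocrit, RPMI-1640 with 10% human serum, 3% O2/6% CO2/91% N2; compounds from DMSO (max 0.1%) for 48 h; fixed in 1% formaldehyde 48 h, stained with 1 nM YOYO-1 in 0.1% Triton X-100; parasitemia by flow cytometry; IC50 from percent control parasitemia versus concentration.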

The test system of a further test is Leishmania donovani. The experiment in a line: Antileishmanial activity against Leishmania donovani promastigotes. Format: functional, organism-based. The settings on record: Leishmania donovani; for IC50: read-out: IC50.
The test system of another test is Vero. Nature of the test: Cytotoxicity against Vero cells up to 50 uM. Format: functional, cell-based, Chlorocebus sabaeus. Put shortly:
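VERO monkey kidney fibroblast cells tested simultaneously with antileishmanial screen; cytotoxicity read by neutral red assay; IC50 computed from growth inhibition curve.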

For orientation: IC50 means the concentration that inhibits the measured activity by half. As usually defined, the IC90 is the concentration at which the effect reaches the 90% level.

With `COC(=O)c1ccsc1NC(=O)CN1CCN(S(=O)(=O)c2ccc(Cl)cc2)CC1`, the values for the half-maximal inhibitory concentration (IC50) (in test [1]; on Falcipain 2) were 49.2 µM and 14.3 µM, respectively.

Turning to `C[C@@H]1CC[C@H]2[C@@H](C)C(=O)O[C@@H]3O[C@@]4(C)CC[C@@H]1[C@]32OO4` [ARTEMISININ], in the test on Plasmodium falciparum, half-maximal inhibition (IC50) required 0.008 µM.

With `C[C@@H]1[C@H](O)[C@@H](C)/C=C/C=C/C=C/C=C/C=C/C=C/C=C/[C@H](O[C@@H]2O[C@H](C)[C@@H](O)[C@H](N)[C@@H]2O)C[C@@H]2O[C@](O)(C[C@@H](O)C[C@@H](O)[C@H](O)CC[C@@H](O)C[C@@H](O)CC(=O)O[C@H]1C)C[C@H](O)[C@H]2C(=O)O` [AMPHOTERICIN B], in the test with Leishmania donovani, the IC90 amounted to 0.3 µM and the IC50 is 0.04 µM.

On to `CCCS(=O)(=O)c1cscc1NC(=O)CSCCS(=O)(=O)c1ccc(Cl)cc1`, for which the IC50 in test [1] is above 50 µM; at Falcipain 2, 3.4 µM.

For the molecule `COC(=O)c1sccc1NC(=O)CC(=O)Nc1ccsc1C(=O)OC`, the IC50 in test [1] is above 50 µM; against Falcipain 2, 10.4 µM.

For the molecule `N=C(CS(=O)(=O)Cc1ccc(F)cc1)NOC(=O)c1cccs1`, the concentration for half-maximal inhibition (IC50) in test [1] was above 50 µM; at Falcipain 2, 50 µM.

For `COc1ccc(-c2cncc(-c3cc(NCCCn4ccnc4)nc(C)n3)c2)cc1`, 2.8 µM corresponded to half-maximal inhibition in the test with Plasmodium falciparum (IC50).

Regarding `O=C(CSCc1c(F)cccc1Cl)NCCSCc1ccco1`, the half-inhibitory concentration (IC50) was above 2.5 µM with Plasmodium falciparum, 107 µM in the test on Leishmania donovani and “Non-toxic” in the test with Vero.

`Cc1cccc(NC(=O)Cn2c(O)c(/N=N/C(=O)C(=O)NCc3ccccc3)c3ccccc32)c1`: the half-maximal inhibitory concentration (IC50) in test [1] was above 50 µM; at Falcipain 2, 1.6 µM.

On to `CCOC(=O)c1c2cc(OCC(=O)NCc3ccco3)ccc2n2ccccc12`, for which the IC50 was 31.2 µM in test [1], 13.8 µM against Falcipain 2 and 9.5 µM in the test with Plasmodium falciparum.

For `O=C(Cn1nnc(-c2ccccc2)n1)NNC=NOCc1c(F)cccc1Cl`, the IC50 was 38.5 µM in test [1] and 10.8 µM against Falcipain 2.

As to `O=S(=O)(c1ccc(-c2ccc(S(=O)(=O)N3CCOCC3)s2)s1)N1CCOCC1`, the IC50 in test [1] was found to be 37.7 µM; against Falcipain 2 it was 5.4 µM.

On to `N=C(N)c1ccc(OCCCCCOc2ccc(C(=N)N)cc2)cc1` [PENTAMIDINE], for which, in the test on Leishmania donovani, the 90% effect level (IC90) was put at 8.3 µM and the IC50 was determined as 2.5 µM.

As for `O=C(CCSSCCC(=O)NCc1ccccc1)NCc1ccccc1`, the 50% inhibitory concentration (IC50) stood at 18.8 µM in test [1] and 15.3 µM at Falcipain 2.

Consider `O=C(CSc1nnc(O)n1Cc1ccco1)c1ccc2c(c1)OCCO2`, for which the IC50 in test [1] is above 50 µM; against Falcipain 2 it was 52.3 µM.

As to `Cc1nc(C)nc(N(CCS(=O)(=O)c2ccccc2)CCS(=O)(=O)c2ccccc2)n1`, the values for the concentration for half-maximal inhibition (IC50) (in test [1]; on Falcipain 2) were above 50 µM and 13.2 µM, respectively.

In the case of `O=S(=O)(Cc1ccc(Cl)cc1)Cc1nc(-c2ccsc2)no1`, the IC50 was 56.6 µM in test [1] and 47.8 µM at Falcipain 2.

On to `Cn1c(O)c(/N=N/C(=O)CCCCC(=O)/N=N/c2c(O)n(C)c3ccccc23)c2ccccc21`, for which the IC50 in test [1] is above 50 µM; against Falcipain 2, 6.5 µM.

In the test with Plasmodium falciparum, `O=C(NCc1ccncc1)c1ccc(-c2cnn(Cc3ccccc3)c2)nc1` registered an IC50 of 20 µM.

Take `Cc1csc(Cn2nc(CC(=O)N/N=C/c3ccccc3)c3ccccc3c2=O)n1`: the IC50 is above 50 µM in test [1] and 54.3 µM on Falcipain 2.

As to `Cc1ccc(S(=O)(=O)NC(=O)NCC2CCN(S(=O)(=O)c3ccccc3)CC2)cc1`, the IC50 in test [1] was determined as 34 µM; on Falcipain 2, 19 µM.

`CC(C)C[C@H](NC(=O)[C@H]1O[C@@H]1C(=O)O)C(=O)NCCCCN=C(N)N` [E-64] had a 50% inhibitory concentration (IC50) in test [1] of 0.075 µM.

With `Cc1ccc(S(=O)(=O)N(C)C)cc1NS(=O)(=O)c1ccc(-c2ccon2)s1`, the IC50 in test [1] was above 50 µM; at Falcipain 2 it was 2.9 µM.

For the molecule `CCCc1cc(O)nc(SCC(=O)NCCSCc2ccco2)n1`, the half-inhibitory concentration (IC50) in test [1] was above 50 µM; against Falcipain 2, 4.6 µM.

As for `O=S(=O)(NCc1ccco1)c1ccc2c(c1)Cc1cc(S(=O)(=O)NCc3ccco3)ccc1-2`, the results for the concentration for half-maximal inhibition (IC50) (in test [1]; at Falcipain 2) were 11.4 µM and 1.4 µM, respectively.
